Laboratory results reported in ChEMBL document CHEMBL1147176, “Synthesis of S-dialkylarsino-3-mercapto-1,2-propanediols and evaluation of their anticancer activity” (2007).

Assays:
Type in all cases: functional
CCRF-CEM = assay: Anticancer activity against human CCRF-CEM cells assessed as growth inhibition
How it was run: (§1)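 NCI in vitro disease-oriented human tumor cell screen, about 60 lines. Growth inhibition read as pGI50, the -log of the molar concentration inhibiting 50% net cell growth. A mean graph midpoint is the arithmetic mean over all tested lines. Where the effect was not reached within the concentration interval, the highest tested concentration was used.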

U-251 = assay: Anticancer activity against human U251 cells assessed as growth inhibition
How it was run: (§2)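 The value is GI50, the molar concentration causing 50% inhibition of net cell growth, reported as pGI50 (−log molar).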

UO-31 = assay: Anticancer activity against human UO31 cells assessed as growth inhibition; how it was run: as §2
K562 = assay: Anticancer activity against human K562 cells assessed as growth inhibition; how it was run: as §1
KM12 = assay: Anticancer activity against human KM12 cells assessed as growth inhibition; how it was run: as §1
COLO 205 = assay: Anticancer activity against human COLO 205 cells assessed as growth inhibition; how it was run: as §1
NCI/ADR-RES = assay: Anticancer activity against human NCI/ADR-RES cells assessed as growth inhibition; how it was run: as §1
NCI-H23 = assay: Anticancer activity against human NCI-H23 cells assessed as growth inhibition; how it was run: as §1
SF-539 = assay: Anticancer activity against human SF539 cells assessed as growth inhibition; how it was run: as §1
A549 = assay: Anticancer activity against human A549/ATCC cells assessed as growth inhibition; how it was run: as §1
SF-268 = assay: Anticancer activity against human SF268 cells assessed as growth inhibition; how it was run: as §1
TK-10 = assay: Anticancer activity against human TK10 cells assessed as growth inhibition; how it was run: as §1
NCI-H522 = assay: Anticancer activity against human NCI-H522 cells assessed as growth inhibition; how it was run: as §1
SF-295 = assay: Anticancer activity against human SF295 cells assessed as growth inhibition; how it was run: as §1
HL-60 = assay: Anticancer activity against human HL60(TB) cells assessed as growth inhibition; how it was run: as §1
786-0 = assay: Anticancer activity against human 786-0 cells assessed as growth inhibition; settings: read-out: Log LC50 (the source's name) (converted); how it was run: as §1
T47D = assay: Anticancer activity against human T47D cells assessed as growth inhibition; how it was run: as §1
SNB-19 = assay: Anticancer activity against human SNB19 cells assessed as growth inhibition; how it was run: as §1
SN12C = assay: Anticancer activity against human SN12C cells assessed as growth inhibition; how it was run: as §1
M14 = assay: Anticancer activity against human M14 cells assessed as growth inhibition; how it was run: as §1
HCT-15 = assay: Anticancer activity against human HCT15 cells assessed as growth inhibition; how it was run: as §1
OVCAR-5 = assay: Anticancer activity against human OVCAR5 cells assessed as growth inhibition; how it was run: as §1
SW-620 = assay: Anticancer activity against human SW620 cells assessed as growth inhibition; how it was run: as §1
DU-145 = assay: Anticancer activity against human DU145 cells assessed as growth inhibition; how it was run: as §1
PC-3 = assay: Anticancer activity against human PC3 cells assessed as growth inhibition; how it was run: as §1
IGROV-1 = assay: Anticancer activity against human IGROV1 cells assessed as growth inhibition; how it was run: as §1
[1] = read-out: Log LC50 (the source's name) (converted)

C[As](C)SCC(COC(=O)C(Cl)c1ccccc1)OC(=O)C(Cl)c1ccccc1 (stereo unspecified)
GI50 (CCRF-CEM): 0.302 µM | CC50 (CCRF-CEM; [1]): 32.4 µM | GI50 (U-251): 6.31 µM | CC50 (U-251; [1]): > 100 µM | GI50 (UO-31): 5.37 µM | CC50 (UO-31; [1]): > 100 µM | GI50 (K562): 0.0372 µM | CC50 (K562; [1]): 5.37 µM | GI50 (KM12): 1.2 µM | CC50 (KM12; [1]): 30.9 µM | GI50 (COLO 205): 0.363 µM | CC50 (COLO 205; [1]): > 100 µM | GI50 (NCI/ADR-RES): 2.04 µM | CC50 (NCI/ADR-RES; [1]): 32.4 µM | GI50 (NCI-H23): 0.741 µM | CC50 (NCI-H23; [1]): 22.9 µM | GI50 (SF-539): 3.63 µM | CC50 (SF-539; [1]): > 100 µM | GI50 (A549): 3.72 µM | CC50 (A549; [1]): > 100 µM | GI50 (SF-268): 3.16 µM | CC50 (SF-268; [1]): 56.2 µM | GI50 (TK-10): 0.112 µM | CC50 (TK-10; [1]): 2.69 µM | GI50 (NCI-H522): 0.457 µM | CC50 (NCI-H522; [1]): > 100 µM | GI50 (SF-295): 3.63 µM | CC50 (SF-295; [1]): 43.7 µM | GI50 (HL-60): 0.162 µM | CC50 (HL-60; [1]): 8.51 µM | CC50 (786-0): 25.1 µM | GI50 (T47D): 5.89 µM | CC50 (T47D; [1]): 60.3 µM | GI50 (SNB-19): 11.5 µM | CC50 (SNB-19; [1]): 85.1 µM | GI50 (SN12C): 2.45 µM | CC50 (SN12C; [1]): 67.6 µM | GI50 (M14): 0.603 µM | CC50 (M14; [1]): 34.7 µM | GI50 (HCT-15): 0.38 µM | CC50 (HCT-15; [1]): > 100 µM | GI50 (OVCAR-5): 3.55 µM | CC50 (OVCAR-5; [1]): 37.2 µM | GI50 (SW-620): 0.617 µM | CC50 (SW-620; [1]): > 100 µM | GI50 (DU-145): 4.27 µM | CC50 (DU-145; [1]): 58.9 µM | GI50 (PC-3): 0.55 µM | CC50 (PC-3; [1]): 47.9 µM | GI50 (IGROV-1): 4.47 µM | CC50 (IGROV-1; [1]): > 100 µM
